Experimental data pooled from the literature.
Each line is one published result; the experiments were not run side by side.
Target: Serine/threonine-protein kinase PLK3 (PLK3, Homo sapiens, UniProt Q9H4B4)

| SMILES | read-out | method | concentration | remaining binding [%] |
| --- | --- | --- | --- | --- |
| O=C(Nc1c[nH]nc1C(=O)NC1CCNCC1)c1cc(F)cc(F)c1 | binding | competition with immobilised ligand | 1 µM | 86 |
| C[C@@H]1CCN(c2nccc(-c3cnn4ncccc34)n2)C1 | binding | – | 1 µM | 88 |
| CC(=O)N1CCC(c2ccc(C(=O)NC3=NCCN3)cc2C(F)(F)F)CC1 | cell-free assay | competition with immobilised ligand | 1 µM | 78 |
| C[C@@H]1CN(c2ccc3ncc(-c4ccc5[nH]nc(C6CC6)c5c4)n3n2)C[C@H](C)O1 | binding | competition with immobilised ligand | 50 nM | 78 |
| COc1cnc(Nc2cccc(S(N)(=O)=O)c2)nc1N1CCN(c2ccccc2)CC1 | binding | competition with immobilised ligand | 1 µM | 95 |
| COc1ccc2cc(OCC3(C(=O)O)CN(C(=O)c4ccc(F)cc4)C3)ccc2c1 | cell-free assay | competition with immobilised ligand | 1 µM | 95 |
| O=C(c1ccc(Nc2ncc(Cl)c(-c3cc4ccccc4s3)n2)cc1)N1CCC(N2CCCC2)CC1 | binding | competition with immobilised ligand | 1 µM | 58 |
| F[C@@H]1CCN(c2nccc(-c3cnn4ncccc34)n2)C1 | binding | – | 1 µM | 87 |
| N#Cc1ccccc1CSc1nnc2c(n1)[nH]c1ccccc12 | binding | competition with immobilised ligand | 10 µM | 100 |
| COc1ncc2cc3ccccc3nc2c1C#N | cell-free assay | competition with immobilised ligand | 5 µM | 69 |
| O=C(NCCCN1CCOCC1)c1ccc(Nc2nccc(-c3cc4ccccc4s3)n2)cc1 | binding | competition with immobilised ligand | 1 µM | 42 |
| NS(=O)(=O)c1cc(NC(=O)Cc2ccccc2)ccc1Oc1cccc(Cl)c1 | cell-free assay | competition with immobilised ligand | 1 µM | 87 |
| c1cncc(-c2cccc(Nc3nccc(NC4CCCCC4)n3)c2)c1 | binding | competition with immobilised ligand | 10 µM | 78 |
| CN([C@@H]1CCc2c(CC(=O)O)c3ccccc3n2C1)S(=O)(=O)c1ccc(F)cc1 | cell-free assay | competition with immobilised ligand | 1 µM | 85 |
| C=CC(=O)N1CCC(C(=O)NCC(=O)N2CCN(c3nc(-c4cnc(N)nc4C(F)F)nc(N4CCOCC4)n3)CC2)CC1 | binding | competition with immobilised ligand | 1 µM | 58 |
| CS(=O)(=O)c1cc(C2(NC(=O)c3cncc4c3cnn4-c3ccc(F)cc3)CC2)ccn1 | cell-free assay | competition with immobilised ligand | 1 µM | 68 |
| COc1ccnn2ncc(-c3ccnc(N(C)C)n3)c12 | binding | – | 1 µM | 75 |
| O=C(c1ccc(Nc2ncc(Cl)c(-c3ccc(Cl)s3)n2)cc1)N1CCC(N2CCCC2)CC1 | binding | competition with immobilised ligand | 1 µM | 31 |
| CN(C)c1nccc(-c2cnc3ncccn23)n1 | binding | – | 1 µM | 66 |
| C[C@H](c1ccnc(Nc2nc3ccc(-c4cc(N(C)C)ncn4)cc3[nH]2)c1)N1CCN(C(=O)CC(F)(F)F)CC1 | cell-free assay | competition with immobilised ligand | 0.1 µM | 100 |
| N[C@H]1CCN(c2nccc(-c3cnn4ncccc34)n2)C1 | binding | – | 1 µM | 83 |
| CCN1CCN(Cc2ccc(C(=O)Nc3ccc(C)c(Oc4ccc5c(c4)CC(=O)N5)c3)cc2C(F)(F)F)CC1 | binding | competition with immobilised ligand | 1 µM | 100 |
| c1cnn2ncc(-c3ccnc(N4CCC45COC5)n3)c2c1 | binding | – | 1 µM | 79 |
| C[C@H](c1ccc(F)cc1)N(Cc1cccc(C(=O)O)c1)C(=O)c1cnc2ccccc2c1 | cell-free assay | competition with immobilised ligand | 1 µM | 100 |
